# Test results: ChEMBL document CHEMBL3102840, “Synthesis and anti-proliferative activity of aromatic substituted 5-((1-benzyl-1H-indol-3-yl)methylene)-1,3-dimethylpyrimidine-2,4,6(1H,3H,5H)-trione analogs against human tumor cell lines” (2014)
# Experiments:
# Format in all cases: functional
# NCI-H226 [1] = test: Cytotoxicity against human NCI-H226 cells assessed as growth inhibition at 10 uM after 48 hrs by SRB assay; settings: NCI-H226, 48 h, read-out: GI
# How it was run: (§1)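 Single-dose screen at 10µM across the sixty-cell-line panel. Percentage growth is derived from SRB-stain OD taken just before compound exposure, after 48 hrs exposure, and in vehicle-treated controls. Negative values indicate cytotoxicity.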
# A498 [2] = test: Cytotoxicity against human A498 cells assessed as growth inhibition at 10 uM after 48 hrs by SRB assay; settings: A498, 48 h, read-out: GI; how it was run: as §1
# SK-OV-3 = test: Cytotoxicity against human SKOV3 cells after 48 hrs by SRB assay; settings: SK-OV-3, 48 h
# How it was run: (§2)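 Five-dose run from the sixty-line panel, at 10−4, 10−5, 10−6, 10−7 and 10−8 M. SRB-stain OD is read just before compound addition, after 48 hrs of exposure, and in vehicle controls, giving percentage growth; negative growth indicates cytotoxicity. GI50 is the concentration giving 50% reduction in net protein increase versus control cells. LC50 is the concentration lethal to 50% of cells.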
# NCI-H23 = test: Cytotoxicity against human NCI-H23 cells after 48 hrs by SRB assay; settings: NCI-H23, 48 h; how it was run: as §2
# A498 [3] = test: Cytotoxicity against human A498 cells after 48 hrs by SRB assay; settings: A498, 48 h; how it was run: as §2
# MDA-MB-231 = test: Cytotoxicity against human MDA-MB-231 cells after 48 hrs by SRB assay; settings: MDA-MB-231, 48 h; for CC50: read-out: LC50 (the source's name); how it was run: as §2
# T47D = test: Cytotoxicity against human T47D cells after 48 hrs by SRB assay; how it was run: as §2
# OVCAR-8 = test: Cytotoxicity against human OVCAR8 cells after 48 hrs by SRB assay; settings: OVCAR-8, 48 h; for CC50: read-out: LC50 (the source's name); how it was run: as §2
# K562 = test: Cytotoxicity against human K562 cells after 48 hrs by SRB assay; settings: K562, 48 h; for CC50: read-out: LC50 (the source's name); how it was run: as §2
# NCI-H460 = test: Cytotoxicity against human NCI-H460 cells after 48 hrs by SRB assay; settings: NCI-H460, 48 h; for CC50: read-out: LC50 (the source's name); how it was run: as §2
# HOP-62 = test: Cytotoxicity against human HOP62 cells after 48 hrs by SRB assay; settings: HOP-62, 48 h; for CC50: read-out: LC50 (the source's name); how it was run: as §2
# TK-10 [4] = test: Cytotoxicity against human TK10 cells after 48 hrs by SRB assay; settings: TK-10, 48 h; for CC50: read-out: LC50 (the source's name); how it was run: as §2
# SW-620 = test: Cytotoxicity against human SW620 cells after 48 hrs by SRB assay; settings: SW-620, 48 h; for CC50: read-out: LC50 (the source's name); how it was run: as §2
# LOX IMVI = test: Cytotoxicity against human LOXIMVI cells after 48 hrs by SRB assay; settings: for CC50: read-out: LC50 (the source's name); how it was run: as §2
# IGROV-1 = test: Cytotoxicity against human IGROV1 cells after 48 hrs by SRB assay; settings: IGROV-1, 48 h; for CC50: read-out: LC50 (the source's name); how it was run: as §2
# [5] = Cytotoxicity against human OVCAR5 cells assessed as growth inhibition at 10 uM after 48 hrs by SRB assay; settings: OVCAR-5, 48 h, read-out: GI; how it was run: as §1
# [6] = Cytotoxicity against human NCI-ADR-RES cells after 48 hrs by SRB assay; settings: for CC50: read-out: LC50 (the source's name); how it was run: as §2
# SR = test: Cytotoxicity against human SR cells after 48 hrs by SRB assay; how it was run: as §2
# MDA-MB-468 [7] = test: Cytotoxicity against human MDA-MB-468 cells assessed as growth inhibition at 10 uM after 48 hrs by SRB assay; settings: MDA-MB-468, 48 h, read-out: GI; how it was run: as §1
# RXF 393 = test: Cytotoxicity against human RXF393 cells after 48 hrs by SRB assay; settings: RXF 393, 48 h; how it was run: as §2
# [8] = Cytotoxicity against human UACC257 cells after 48 hrs by SRB assay; settings: UACC-257, 48 h; for CC50: read-out: LC50 (the source's name); how it was run: as §2
# SK-MEL-5 = test: Cytotoxicity against human SK-MEL-5 cells after 48 hrs by SRB assay; settings: SK-MEL-5, 48 h; how it was run: as §2
# MDA-MB-468 [9] = test: Cytotoxicity against human MDA-MB-468 cells after 48 hrs by SRB assay; settings: MDA-MB-468, 48 h; how it was run: as §2
# 786-0 = test: Cytotoxicity against human 786-0 cells after 48 hrs by SRB assay; settings: 786-0, 48 h; how it was run: as §2
# SNB-19 = test: Cytotoxicity against human SNB19 cells after 48 hrs by SRB assay; settings: SNB-19, 48 h; how it was run: as §2
# TK-10 [10] = test: Cytotoxicity against human TK10 cells assessed as growth inhibition at 10 uM after 48 hrs by SRB assay; settings: TK-10, 48 h, read-out: GI; how it was run: as §1
# MCF7 = test: Cytotoxicity against human MCF7 cells after 48 hrs by SRB assay; settings: MCF7, 48 h; how it was run: as §2
# [11] = Cytotoxicity against human OVCAR5 cells after 48 hrs by SRB assay; settings: OVCAR-5, 48 h; for CC50: read-out: LC50 (the source's name); how it was run: as §2
# HCT-116 = test: Cytotoxicity against human HCT116 cells after 48 hrs by SRB assay; settings: HCT-116, 48 h; how it was run: as §2
# UACC-62 = test: Cytotoxicity against human UACC62 cells after 48 hrs by SRB assay; settings: UACC-62, 48 h; how it was run: as §2
# MDA-MB-435 = test: Cytotoxicity against human MDA-MB-435 cells after 48 hrs by SRB assay; settings: MDA-MB-435, 48 h; how it was run: as §2
# SF-295 = test: Cytotoxicity against human SF295 cells after 48 hrs by SRB assay; settings: SF-295, 48 h; how it was run: as §2
# SN12C = test: Cytotoxicity against human SN12C cells after 48 hrs by SRB assay; settings: for CC50: read-out: LC50 (the source's name); how it was run: as §2
# SK-MEL-2 = test: Cytotoxicity against human SK-MEL-2 cells after 48 hrs by SRB assay; settings: SK-MEL-2, 48 h; how it was run: as §2
# NCI-H226 [12] = test: Cytotoxicity against human NCI-H226 cells after 48 hrs by SRB assay; settings: NCI-H226, 48 h; for CC50: read-out: LC50 (the source's name); how it was run: as §2
# BT-549 = test: Cytotoxicity against human BT549 cells after 48 hrs by SRB assay; settings: BT-549, 48 h; for CC50: read-out: LC50 (the source's name); how it was run: as §2
# COLO 205 = test: Cytotoxicity against human COLO205 cells after 48 hrs by SRB assay; settings: COLO 205, 48 h; for CC50: read-out: LC50 (the source's name); how it was run: as §2
compound,measurement,setting,value
Cc1ccc(Cn2cc(C=C3C(=O)N(C)C(=O)N(C)C3=O)c3ccccc32)cc1,inhibition of growth at 10 µM,NCI-H226 [1],-63%
same,inhibition of growth at 10 µM,A498 [2],-91%
same,GI50,SK-OV-3,23.7 µM
same,LC50,SK-OV-3,> 100 µM
same,GI50,NCI-H23,8.19 µM
same,LC50,NCI-H23,> 100 µM
same,GI50,A498 [3],0.12 µM
same,LC50,A498 [3],0.69 µM
same,GI50,MDA-MB-231,13.6 µM
same,CC50,MDA-MB-231,> 100 µM
same,GI50,T47D,5 µM
same,LC50,T47D,> 100 µM
same,GI50,OVCAR-8,> 100 µM
same,CC50,OVCAR-8,> 100 µM
same,GI50,K562,2.23 µM
same,CC50,K562,> 100 µM
same,GI50,NCI-H460,0.91 µM
same,CC50,NCI-H460,> 100 µM
same,GI50,HOP-62,7.44 µM
same,CC50,HOP-62,> 100 µM
same,GI50,TK-10 [4],0.28 µM
same,CC50,TK-10 [4],> 100 µM
same,CC50,SW-620,> 100 µM
same,GI50,LOX IMVI,27.8 µM
same,CC50,LOX IMVI,> 100 µM
same,GI50,IGROV-1,2.95 µM
same,CC50,IGROV-1,> 100 µM
same,inhibition of growth at 10 µM,[5],-23%
same,GI50,[6],6.23 µM
same,CC50,[6],> 100 µM
same,GI50,SR,1.89 µM
same,"LC50 (lethal concentration, 50%)",SR,> 100 µM
same,inhibition of growth at 10 µM,MDA-MB-468 [7],-62%
same,GI50,RXF 393,15.2 µM
same,"LC50 (lethal concentration, 50%)",RXF 393,> 100 µM
same,GI50,[8],2.02 µM
same,CC50,[8],> 100 µM
same,GI50,SK-MEL-5,9.17 µM
same,LC50,SK-MEL-5,> 100 µM
same,GI50,MDA-MB-468 [9],0.03 µM
same,LC50,MDA-MB-468 [9],0.62 µM
same,GI50,786-0,22.1 µM
same,LC50,786-0,> 100 µM
same,GI50,SNB-19,26.8 µM
same,LC50,SNB-19,> 100 µM
same,inhibition of growth at 10 µM,TK-10 [10],-4%
same,GI50,MCF7,6.76 µM
same,LC50,MCF7,> 100 µM
same,GI50,[11],0.07 µM
same,CC50,[11],> 100 µM
same,GI50,HCT-116,5.45 µM
same,LC50,HCT-116,> 100 µM
same,GI50,UACC-62,2.42 µM
same,LC50,UACC-62,> 100 µM
same,LC50,MDA-MB-435,> 100 µM
same,GI50,SF-295,2.02 µM
same,LC50,SF-295,> 100 µM
same,GI50,SN12C,> 100 µM
same,CC50,SN12C,> 100 µM
same,GI50,SK-MEL-2,3.36 µM
same,GI50,NCI-H226 [12],1.95 µM
same,CC50,NCI-H226 [12],> 100 µM
same,GI50,BT-549,13.5 µM
same,CC50,BT-549,> 100 µM
same,GI50,COLO 205,1.89 µM
same,CC50,COLO 205,> 100 µM
CN1C(=O)C(=Cc2cn(Cc3ccc(F)cc3)c3ccccc23)C(=O)N(C)C1=O,inhibition of growth at 10 µM,NCI-H226 [1],-78%
same,inhibition of growth at 10 µM,A498 [2],-85%
same,GI50,SK-OV-3,15.3 µM
same,LC50,SK-OV-3,> 100 µM
same,GI50,NCI-H23,51.5 µM
same,LC50,NCI-H23,> 100 µM
same,GI50,A498 [3],0.07 µM
same,LC50,A498 [3],0.67 µM
same,GI50,MDA-MB-231,23.6 µM
same,CC50,MDA-MB-231,> 100 µM
same,GI50,T47D,5.38 µM
same,LC50,T47D,> 100 µM
same,GI50,OVCAR-8,> 100 µM
same,CC50,OVCAR-8,> 100 µM
same,CC50,K562,> 100 µM
same,GI50,NCI-H460,0.37 µM
same,CC50,NCI-H460,> 100 µM
same,GI50,HOP-62,7.7 µM
same,CC50,HOP-62,> 100 µM
same,GI50,TK-10 [4],0.59 µM
same,CC50,TK-10 [4],> 100 µM
same,GI50,SW-620,> 100 µM
same,CC50,SW-620,> 100 µM
same,GI50,LOX IMVI,> 100 µM
same,CC50,LOX IMVI,> 100 µM
same,GI50,IGROV-1,4.33 µM
same,CC50,IGROV-1,> 100 µM
same,inhibition of growth at 10 µM,[5],-33%
same,GI50,[6],> 100 µM
same,CC50,[6],> 100 µM
same,GI50,SR,> 100 µM
same,"LC50 (lethal concentration, 50%)",SR,> 100 µM
same,inhibition of growth at 10 µM,MDA-MB-468 [7],-71%
same,GI50,RXF 393,14.9 µM
same,"LC50 (lethal concentration, 50%)",RXF 393,> 100 µM
same,GI50,[8],2.52 µM
same,CC50,[8],> 100 µM
same,GI50,SK-MEL-5,> 100 µM
same,LC50,SK-MEL-5,> 100 µM
same,GI50,MDA-MB-468 [9],0.03 µM
same,LC50,MDA-MB-468 [9],0.5 µM
same,GI50,786-0,22.7 µM
same,LC50,786-0,> 100 µM
same,GI50,SNB-19,26.7 µM
same,LC50,SNB-19,> 100 µM
same,inhibition of growth at 10 µM,TK-10 [10],-15%
same,GI50,MCF7,> 100 µM
same,LC50,MCF7,> 100 µM
same,GI50,[11],0.11 µM
same,CC50,[11],> 100 µM
same,GI50,HCT-116,6.26 µM
same,LC50,HCT-116,> 100 µM
same,GI50,UACC-62,2.89 µM
same,LC50,UACC-62,> 100 µM
same,GI50,MDA-MB-435,> 100 µM
same,LC50,MDA-MB-435,> 100 µM
same,GI50,SF-295,1.97 µM
same,LC50,SF-295,> 100 µM
same,GI50,SN12C,> 100 µM
same,CC50,SN12C,> 100 µM
same,GI50,SK-MEL-2,6.35 µM
same,GI50,NCI-H226 [12],2.56 µM
same,CC50,NCI-H226 [12],> 100 µM
same,GI50,BT-549,24.1 µM
same,CC50,BT-549,> 100 µM
same,GI50,COLO 205,1.44 µM
same,CC50,COLO 205,> 100 µM
